In the library only some 3.2% were active in any assay of this set; here they are far more common.
HTRA1 inh: HTRA1 serine protease inhibitors, primary screen, biochemical, fluorescence polarization, HTS | AID 504803, 2011 | inhibition, % at 5.96 µM | 340,000 compounds, 0.5% hits | recombinant HTRA1, FP-rhodamine activity-based probe | Q92743; in the data active = inhibition above about 36%
Target sequence (Q92743 whole entry, looked up): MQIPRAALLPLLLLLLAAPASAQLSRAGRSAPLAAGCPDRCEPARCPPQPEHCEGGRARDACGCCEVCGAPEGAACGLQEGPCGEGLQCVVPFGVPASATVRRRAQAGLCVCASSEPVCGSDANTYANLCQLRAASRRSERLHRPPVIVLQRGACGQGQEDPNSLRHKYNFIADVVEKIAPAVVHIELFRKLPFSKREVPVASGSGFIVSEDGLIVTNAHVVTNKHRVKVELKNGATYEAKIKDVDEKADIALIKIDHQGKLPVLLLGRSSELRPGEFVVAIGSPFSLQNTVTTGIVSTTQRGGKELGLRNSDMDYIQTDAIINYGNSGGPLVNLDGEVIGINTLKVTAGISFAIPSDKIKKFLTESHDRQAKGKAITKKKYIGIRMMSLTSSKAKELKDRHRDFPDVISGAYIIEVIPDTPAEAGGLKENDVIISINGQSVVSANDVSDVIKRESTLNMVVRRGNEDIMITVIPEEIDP
mABHD4 FP: ABHD4 inhibitors, primary screen, biochemical, fluorescence polarization, mouse. 370,000 compounds, 0.54% hits. purified mABHD4, FP-Rh probe fluorescence polarization. inhibition, % at 8.92 µM;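 active = inhibition exceeding the mean over every tested compound plus 3 SD, cut at about 30% in these data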
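Test system: mABHD4 protein; Read-out basis: % inhibition; Incubation: 45 min + 60 min at 25 °C; Repeats: single replicate; Technique: fluorescence polarization with parallel and perpendicular emission, 525/598 nm; Compound: 8.92 µM, single dose; Benchmarks: full inhibition S159A mutant plus DMSO, zero as sample-well median.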
rCAG binder: binders of r(CAG) RNA repeats, primary screen, biochemical, fluorescence; 370,000 compounds, 1.3% hits; inhibition, % at 3 µM; r(CAG) RNA repeat, TO-PRO-1 dye displacement fluorescence; AID 651821, 2012;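 active = inhibition above the plate cutoff, the mean of all test compounds on that plate plus 3 SD, cut at about 35% in these data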;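 also: higher means more dye released from RNA so lower well fluorescence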
PRMT1 inh: PRMT1 methyltransferase inhibitors, primary screen, biochemical, fluorescence polarization; recombinant PRMT1, activity-based probe fluorescence polarization; 370,000 compounds, 1.3% hits; AID 652257, 2013; inhibition, % at 2.79 µM;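 active = inhibition above about 21% made by adding two undisclosed values, limit read from the data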
DAGLB inh: DAGLB lipase inhibitors, primary screen, biochemical, fluorescence, HTS. Diacylglycerol lipase-beta (Homo sapiens), Q8NCG7. HEK293T DAGLB membrane lysate, EnzChek fluorogenic substrate. inhibition, % at 5.17 µM. 340,000 compounds, 0.059% hits. AID 504411, 2011; in the data active = inhibition above about 34%
LEDGF integ inh: blockers of LEDGF/p75-dependent integrase strand transfer – biochemical, TR-FRET, high throughput, primary screen | HIV-1 integrase (with human LEDGF/p75) | TR-FRET IN-LEDGF/p75 DNA integration, Eu/Cy5 | inhibition, % at 3.7 µM | 370,000 compounds, 0.64% hits;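 active = inhibition above the screen-wide mean plus 3 SD, cut at about 13% in these data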;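 also: signal is the Cy5 over europium emission ratio at 671 and 618 nm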
Of the large screens only hits and unclear results are named; the others gave an inactive call.

COCCOC(=O)c1[nH]c2c(c1C)C(=O)CC(c1ccco1)C2 (stereo unspecified)	LEDGF integ inh 16.4
COc1ccc(CNC(=O)c2sc(=S)n(-c3ccccc3)c2N)cc1	PRMT1 inh 21.2
COc1cc([C@@H]2CC=C(C(=O)O)[C@H](c3ccc(F)cc3)N2S(=O)(=O)c2ccc(C)cc2)cc(OC)c1OC	none
CCc1cc2c(=O)n(Cc3ccccc3)c(SC3CCOC3=O)nc2s1 (stereo unspecified)	none
Cc1oc2cc(O)ccc2c(=O)c1-c1nncn1-c1ccccc1	PRMT1 inh 52.3
O=C1CC(N2CCN(C3CC(=O)N(CCc4ccccc4)C3=O)CC2)C(=O)N1CCc1ccccc1 (stereo unspecified)	none
CC(C)n1cnc2cc(NCc3ccccc3O)ccc21	none
Oc1cc(-n2cccn2)c(O)cc1-n1cccn1	PRMT1 inh 57.2
N#Cc1ccsc1NC(=O)c1ccc2ncsc2c1	PRMT1 inh 21.6
Cc1cc(SCC(=O)c2ccccc2)nc(=O)[nH]1	PRMT1 inh 24.7
CN1c2ccccc2C(O)=C(C(=S)Nc2ccc(Cl)cc2)S1(=O)=O	rCAG binder 68.5
Cc1ccc(C)c(/C=N/Nc2nc3ccccc3c(=O)n2O)c1	PRMT1 inh 24.7 (no result: HTRA1 inh, DAGLB inh)
O=C(c1cccc(Br)c1)c1conc1C(=O)c1ccco1	none
Cc1cc(N(C)C)nc(Nc2ccccc2)n1	none
FC(F)(F)c1ccc(C2[C@H]3CN(CC4CCCCC4)[C@H](c4ccccc4)C34CC2(c2cccnc2)C4)cc1 (stereo partly specified)	none
Cc1c(N2C(=O)/C(=C/c3cccc4ccccc34)SC2=S)c(=O)n(-c2ccccc2)n1C	none
COC(=O)[C@]12C[C@H](CC(=O)NCc3ccc(C)o3)C(=O)N(Cc3ccccc3)C1=C[C@H](C1CCCC1)O[C@@H]2C	PRMT1 inh 22.3 (no result: HTRA1 inh, DAGLB inh)
CCOC(=O)C1=C(C)NC(=S)NC1c1ccc(-c2cccc(Cl)c2C)o1 (stereo unspecified)	PRMT1 inh 21.6
C/C(=N\Nc1nc2ccccc2c(=O)n1O)c1ccco1	PRMT1 inh 36.1
Oc1c(C=NCc2ccncc2)sc2ccccc12	PRMT1 inh 62.9 (no result: HTRA1 inh, DAGLB inh)
O=C1C(=O)c2ccccc2C(O)=C1c1ccccc1F	none
CCCC[C@@]1(C2CCCC2)Cc2cc(OCC(=O)O)c(Cl)c(Cl)c2C1=O	rCAG binder 46.8
Cc1cccc(N2C(=O)CCC2=O)c1	none
Cc1ccc(C(=O)Nc2ccc(C(=O)O)cc2NC(=O)c2ccc(C)cc2)cc1	LEDGF integ inh 26.7
Cc1ccc(-c2cc(C(=O)N3CCN(c4ncccn4)CC3)c3cc(Br)ccc3n2)o1	PRMT1 inh 49.4
CC(C)(C)N1C(=O)Cc2c1nc(N)c1c(N)nc(N3CCCCC3CO)c(C#N)c21 (stereo unspecified)	HTRA1 inh 55.5 (no result: mABHD4 FP, rCAG binder, PRMT1 inh, LEDGF integ inh)
O=C(Nc1ccc(Cl)cc1)N1CCCN(c2ccc(C(F)(F)F)cc2[N+](=O)[O-])CC1	none
O=C(/C=C\c1ccc(-c2ccccc2)o1)c1ccccc1	PRMT1 inh 26.0
CCN(CC)C(=O)[C@H]1CC(CC(=O)NCC23CC4CC(CC(C4)C2)C3)C(=O)N2CCc3c([nH]c4ccccc34)[C@]12C (stereo partly specified)	none
Cc1ccc(O)c(-c2[nH]ncc2C(=O)c2ccc(Cl)cc2)c1	none
Cc1ccc(Cn2c(SCC(=O)Nc3cc(C)on3)nc3ccccc3c2=O)cc1	none
Cc1ccc(CNc2ccc3c(c2)OCO3)cc1	HTRA1 inh 48.7 (no result: mABHD4 FP, rCAG binder, PRMT1 inh, LEDGF integ inh)
COc1ccc(-c2nc3c([nH]2)c(=O)n(C)c(=O)n3C)c(OC)c1	none
CCCc1cc(=O)[nH]c(SCC(=O)c2cc(C)n(-c3c(C)n(C)n(-c4ccccc4)c3=O)c2C)n1	none
C=CC(C)(C)c1c(O)c(CC=C(C)C)c(O)c2c(=O)c3ccc(O)c(O)c3oc12	HTRA1 inh 36.5 (no result: mABHD4 FP, rCAG binder, PRMT1 inh, LEDGF integ inh)
COc1cccc(Nc2ccc(N3CCCCC3)cc2)c1OC	PRMT1 inh 24.1
COc1ccc(/C=C/C(=O)O)cc1S(=O)(=O)NCc1ccccc1	LEDGF integ inh 87.7
CCN(CC)C(=O)C1=C(C)N(Cc2ccc(F)cc2)C(=O)C(CC(=O)NCCc2ccccn2)C1 (stereo unspecified)	none
CCOC(=O)[C@]12CCC=C1N(Cc1ccccc1)C(=O)[C@H](CC(=O)NCc1ccc(C)o1)C2	PRMT1 inh 23.0 (no result: HTRA1 inh, DAGLB inh)
Cc1ccc(N2CCN(C(=S)c3ccc(-c4cccc([N+](=O)[O-])c4)o3)CC2)cc1	PRMT1 inh 23.6
CCn1c(SCC(=O)c2ccc(O)c(O)c2)nnc1-c1ccccc1	none
CCOc1cc(CNc2ccc(O)cc2)ccc1OCc1ccc(Cl)cc1Cl	HTRA1 inh 62.3 (no result: mABHD4 FP, rCAG binder, PRMT1 inh, LEDGF integ inh)
CCC[C@@H](CN1CCC[C@H]1CN1C(N)=NC[C@@H]1Cc1ccccc1)N1C[C@@H](Cc2ccccc2)N(CCc2ccc(Cl)c(Cl)c2)C1=N	mABHD4 FP 33.6
N#C/C(=C(/O)COC(=O)c1ccc(O)cc1)c1nc2ccccc2[nH]1	none
O=C(Nc1ccc(N2CCOCC2)cc1)c1ccc2ncsc2c1	PRMT1 inh 22.1
Cc1ccc(NC(=O)Cn2c(O)c(N=NC(N)=O)c3ccccc32)cc1	none
COCCNC(=S)Nc1ccc(S(=O)(=O)Nc2cnc3ccccc3n2)cc1	none
COc1ccc(NC(=O)NNC(=O)CCc2ccc(O)c(O)c2)cc1OC	PRMT1 inh 23.4
COc1ccc(N2C(=O)C3C(C2=O)C2C=CC3C23CC3)c(OC)c1 (stereo unspecified)	none
O=C(NCc1ccco1)c1cccc2c1C(=O)c1ccc(N3CCCC3)cc1S2(=O)=O	PRMT1 inh 37.1
Cc1ccc(C(=O)OCC(=O)Nc2ccccc2C(F)(F)F)cc1S(=O)(=O)N1CCOCC1	none
COc1ccc(NCc2nnc(SCC(=O)Nc3cc(C)cc(C)c3)o2)cc1	PRMT1 inh 23.7
CCCCCCCN(C(=O)CCl)c1ccccc1C	PRMT1 inh 46.8
c1ccc(C2=NNC(=NC3CC3)SC2)cc1	PRMT1 inh 64.8
CCNC(=S)Nc1ccc2c(c1)c(=O)n(C)n2CC=C(C)C	none (no result: HTRA1 inh, DAGLB inh)
N#CC1=C(N)N(c2ccc(F)cc2)C2=C(C1c1ccc(O)cc1)S(=O)(=O)CC2 (stereo unspecified)	rCAG binder 35.4
CCCCN(Cc1cc2cc(OC)ccc2[nH]c1=O)C(=O)c1ccco1	PRMT1 inh 24.4
Cc1ccc[n+](C2C(c3ccc([N+](=O)[O-])cc3)C(C#N)=C([S-])NC2(O)C2CC2)c1 (stereo unspecified)	PRMT1 inh 23.4
CCCCNc1c(-c2ccc(SC(C)CC)c(OC)c2)nc2ccc(Cl)cn12 (stereo unspecified)	none
O=C(Nc1nnc(-c2ccc3c(c2)CCCC3)o1)c1ccc(Cl)cc1Cl	rCAG binder 56.6
O=C(/C=C/c1ccccc1)NC(=S)NNC(=O)c1cnccn1	none
Cc1ccc(S(=O)(=O)N(OCc2ccccc2)C(C)C(=O)O)cc1 (stereo unspecified)	none (no result: HTRA1 inh, DAGLB inh)
